In ChEMBL document CHEMBL4368908 (J Med Chem, 2019):
Activity calls are given as the source filed them. The rule behind the calls is not given here.

What follows are compounds tested against T1, Inositol polyphosphate multikinase (Homo sapiens, UniProt Q8NFU5) (assay: Inhibition of human IPMK using insP3 as substrate preincubated for 15 mins followed by substrate and measured after 30 mins by TR-FRET assay). Settings: not given.
T1 sequence (Q8NFU5 whole entry): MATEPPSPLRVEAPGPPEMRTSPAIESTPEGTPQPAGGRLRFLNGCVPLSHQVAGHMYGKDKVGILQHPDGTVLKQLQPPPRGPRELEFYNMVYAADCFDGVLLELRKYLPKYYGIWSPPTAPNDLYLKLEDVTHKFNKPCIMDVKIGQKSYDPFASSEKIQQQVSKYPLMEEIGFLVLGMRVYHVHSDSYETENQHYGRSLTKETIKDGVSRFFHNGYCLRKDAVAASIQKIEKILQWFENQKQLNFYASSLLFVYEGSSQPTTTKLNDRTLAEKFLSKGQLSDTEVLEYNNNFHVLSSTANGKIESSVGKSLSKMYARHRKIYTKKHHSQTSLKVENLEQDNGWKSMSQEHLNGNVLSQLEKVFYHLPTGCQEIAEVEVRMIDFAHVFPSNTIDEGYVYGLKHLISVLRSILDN
In the case of `O=c1c(O)c(-c2ccc(O)c(O)c2)oc2cc(O)cc(O)c12` [QUERCETIN], the IC50 is reported as 2.3 µM.
With `O=c1c(O)c(-c2cc(O)c(O)c(O)c2)oc2cc(O)cc(O)c12` [MYRICETIN] the IC50 was 1.1 µM.
With `O=c1cc(-c2ccc(O)c(O)c2)oc2cccc(O)c12` the IC50 was over 30 µM.
Compound `O=C1C[C@@H](c2ccc(O)cc2)Oc2cc(O)cc(O)c21` [NARINGENIN] has an IC50 of over 30 µM.
Compound `O=C1C[C@@H](c2ccc(O)c(O)c2)Oc2cc(O)cc(O)c21` [ERIODICTYOL] has an IC50 of over 30 µM.
Work on `O=c1c(O)c(-c2ccc(O)cc2)oc2cc(O)cc(O)c12` [KAEMPFEROL] yielded an IC50 of 4.4 µM.
`O=c1cc(-c2ccc(O)c(O)c2)oc2ccccc12` showed an IC50 of over 30 µM.

The compounds below were run against RAC-alpha serine/threonine-protein kinase (Mus musculus) (UniProt P31750) (assay: Activation of AKT activity in mouse 3T3-L1 cells assessed as increase in AKT phosphorylation at T308 residues at 2.5 uM after 3 hrs by Western blot analysis). Settings: not given.
Chain of RAC-alpha serine/threonine-protein kinase (Mus musculus) (P31750 whole entry): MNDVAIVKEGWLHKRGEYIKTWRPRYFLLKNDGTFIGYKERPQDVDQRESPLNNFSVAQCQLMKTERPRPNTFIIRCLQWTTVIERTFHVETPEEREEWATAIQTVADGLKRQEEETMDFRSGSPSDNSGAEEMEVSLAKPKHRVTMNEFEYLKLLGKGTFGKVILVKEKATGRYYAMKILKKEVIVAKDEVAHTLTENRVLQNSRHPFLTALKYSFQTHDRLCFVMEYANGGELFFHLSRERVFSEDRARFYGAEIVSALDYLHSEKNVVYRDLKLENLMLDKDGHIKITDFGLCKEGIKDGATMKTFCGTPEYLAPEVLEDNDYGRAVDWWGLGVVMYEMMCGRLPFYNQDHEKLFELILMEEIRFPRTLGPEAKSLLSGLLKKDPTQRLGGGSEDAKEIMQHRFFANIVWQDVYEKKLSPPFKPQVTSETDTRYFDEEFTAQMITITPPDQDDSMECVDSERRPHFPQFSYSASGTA
Type: cell-based
Summary of the method: (§1)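 Cells (3T3-L1 preadipocytes 2 days post-confluent; HCT116 1 day post-confluent) treated 3 h with 2.5 μM flavonoid in DMSO (final DMSO 0.1%, vehicle control). Lysed in Tris pH 7.4/NaCl/Triton X-100 with protease-phosphatase inhibitors; 20 μg protein by SDS-PAGE and immunoblot for phospho-AKT T308 and total AKT. pAKT/total AKT ratio normalized to sum of ratios per gel; Dunnett's one-way ANOVA versus DMSO.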
With `COc1ccc(-c2cc(=O)c3c(O)cc(O)cc3o2)cc1O` the Activity was “Active”.
For `O=c1c(O)c(-c2ccc(O)c(O)c2)oc2cc(O)cc(O)c12` [QUERCETIN], the Activity was “Active”.

What follows are compounds tested against T2, Inositol hexakisphosphate kinase 2 (Mus musculus) (UniProt Q80V72) (assay: Inhibition of IP6K2 in mouse 3T3-L1 cells assessed as AKT phosphorylation at T308 at 1 uM after 3 hrs by Western blot analysis). Settings: not given.
T2 sequence (whole entry): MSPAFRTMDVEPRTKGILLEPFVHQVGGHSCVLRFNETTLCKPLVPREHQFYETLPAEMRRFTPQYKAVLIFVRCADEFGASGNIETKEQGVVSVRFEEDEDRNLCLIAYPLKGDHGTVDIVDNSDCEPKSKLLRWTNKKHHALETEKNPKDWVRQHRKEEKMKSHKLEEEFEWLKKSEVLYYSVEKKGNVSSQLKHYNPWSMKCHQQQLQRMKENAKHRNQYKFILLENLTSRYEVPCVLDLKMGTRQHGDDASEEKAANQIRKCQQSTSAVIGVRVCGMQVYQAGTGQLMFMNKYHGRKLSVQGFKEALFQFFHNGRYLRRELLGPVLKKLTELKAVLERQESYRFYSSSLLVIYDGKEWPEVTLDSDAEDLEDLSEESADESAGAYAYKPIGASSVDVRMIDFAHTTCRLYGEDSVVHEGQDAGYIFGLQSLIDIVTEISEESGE
Type: cell-based
Summary of the method: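 TNP reference treatment: 2-day post-confluent 3T3-L1 preadipocytes given 1 μM TNP in DMSO (final 0.1%) for 3 h. Lysates (20 μg protein) immunoblotted for phospho-AKT T308 and total AKT. pAKT/total AKT ratio normalized to sum of ratios per gel; one-way ANOVA (Dunnett) versus DMSO vehicle.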
With `COc1ccc(-c2cc(=O)c3c(O)cc(O)cc3o2)cc1O` the inhibition was “Active”.
With `O=c1c(O)c(-c2ccc(O)c(O)c2)oc2cc(O)cc(O)c12` [QUERCETIN] the inhibition was “Active”.

What follows are compounds tested against RAC-alpha serine/threonine-protein kinase (Homo sapiens) (UniProt P31749) (assay: Effect on AKT activity in human HCT116 cells assessed as AKT phosphorylation at T308 residues at 2.5 uM after 3 hrs by Western blot analysis). Settings: not given.
Chain of RAC-alpha serine/threonine-protein kinase (Homo sapiens) (P31749 whole entry): as the sequence (P31750 whole entry) above, with N2S, S50A, A100T, R112K, T117E, T389K, N410G, D415H counted along it
Type: cell-based
Summary of the method: as §1
`COc1ccc(-c2cc(=O)c3c(O)cc(O)cc3o2)cc1O` was tested, and the Activity was “inactive”.
In the case of `O=c1c(O)c(-c2ccc(O)c(O)c2)oc2cc(O)cc(O)c12` [QUERCETIN], the Activity is reported as “inactive”.

Organism: Homo sapiens
Assay: Selectivity ratio of IC50 for human IPMK to IC50 for human IP6K2
Settings: not given
Summary of the method: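 Recombinant human IPMK (12 nM) or IP6K2 (400 nM) equilibrated 15 min at room temperature with compound (10-point, 0.005–100 μM, 1% DMSO) in 50 mM HEPES pH 7.5, 0.01% Brij-35, 10 mM MgCl₂, 1 mM EGTA. Reaction started with 10 μM ATP plus 10 μM InsP₃ (IPMK) or InsP₆ (IP6K2), run 30 min. ADP detected by Adapta TR-FRET. IC50 from 4-parameter fit.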
For `O=c1cc(-c2ccc(O)c(O)c2)oc2cccc(O)c12`, the Ratio IC50 was over 3.8.
`O=C1C[C@@H](c2ccc(O)c(O)c2)Oc2cc(O)cc(O)c21` [ERIODICTYOL] was tested, and the Ratio IC50 was over 1.2.
In the case of `O=c1c(O)c(-c2ccc(O)cc2)oc2cc(O)cc(O)c12` [KAEMPFEROL], the Ratio IC50 is reported as 1.8.
`O=c1cc(-c2ccc(O)c(O)c2)oc2ccccc12` showed a Ratio IC50 of over 2.6.

Each compound was assayed against RAC-alpha serine/threonine-protein kinase (Mus musculus) (UniProt P31750) (assay: Activation of AKT activity in mouse 3T3-L1 cells assessed as increase in AKT phosphorylation at T308 residues at 10 uM after 3 hrs by Western blot analysis). Settings: not given.
Type: cell-based
With `O=[N+]([O-])c1ccc(CNc2nc(NCc3cccc(C(F)(F)F)c3)nc3[nH]cnc23)cc1` the Activity was “Active”.

Each compound was assayed against T1, Inositol polyphosphate multikinase (assay: Inhibition of IPMK in human [3H]-inositol-labelled HCT116 cells assessed as reduction in insp5 levels at 2.5 uM after 3.5 hrs by HPLC analysis relative to control). Settings: not given.
Summary of the method: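 [3H]inositol-labelled (20 μCi/ml) HCT116 cells exposed 3.5 h to 2.5 μM flavonoid in DMSO (final 0.1%). PCA quench, extraction and CarboPac HPLC of InsP5/InsP6/InsP7, compared with DMSO vehicle control. Means ± SE, n=3–4; Dunnett's one-way ANOVA versus DMSO.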
With `COc1ccc(-c2cc(=O)c3c(O)cc(O)cc3o2)cc1O` the inhibition was “inactive”.
In the case of `O=c1c(O)c(-c2ccc(O)c(O)c2)oc2cc(O)cc(O)c12` [QUERCETIN], the inhibition is reported as “inactive”.
For `O=c1c(O)c(-c2cc(O)c(O)c(O)c2)oc2cc(O)cc(O)c12` [MYRICETIN], the inhibition was “inactive”.
With `O=c1c(O)c(-c2ccc(O)cc2)oc2cc(O)cc(O)c12` [KAEMPFEROL] the inhibition was “inactive”.

Each compound was assayed on HCT-116 (assay: Down regulation of insp5 levels in human [3H]-inositol-labelled HCT116 cells at 2.5 uM after 3.5 hrs by HPLC analysis). Settings: not given.
Type: functional, cell-based
Summary of the method: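 HCT116 cells labeled with [³H]inositol (20 μCi/ml) were treated for 3.5 h with 2.5 μM flavonoid; compounds were added in DMSO, final 0.1%. Cells were PCA-quenched, and InsPs were extracted and resolved by CarboPac HPLC. Values are versus DMSO controls, n=3–4, by one-way ANOVA (Dunnett).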
With `COc1ccc(-c2cc(=O)c3c(O)cc(O)cc3o2)cc1O` the inhibition was “inactive”.
With `O=c1c(O)c(-c2ccc(O)c(O)c2)oc2cc(O)cc(O)c12` [QUERCETIN] the inhibition was “inactive”.
For `O=c1c(O)c(-c2cc(O)c(O)c(O)c2)oc2cc(O)cc(O)c12` [MYRICETIN], the inhibition was “inactive”.
`O=c1c(O)c(-c2ccc(O)cc2)oc2cc(O)cc(O)c12` [KAEMPFEROL] was tested, and the inhibition was “inactive”.

Each compound was assayed against RAC-alpha serine/threonine-protein kinase (Homo sapiens) (UniProt P31749) (assay: Effect on AKT activity in human HCT116 cells assessed as AKT phosphorylation at T308 residues at 10 uM after 3 hrs by Western blot analysis). Settings: not given.
Type: cell-based
In the case of `O=[N+]([O-])c1ccc(CNc2nc(NCc3cccc(C(F)(F)F)c3)nc3[nH]cnc23)cc1`, the Activity is reported as “inactive”.

Each compound was assayed against T3, Inositol hexakisphosphate kinase 2 (Homo sapiens, UniProt Q9UHH9) (assay: Inhibition of human IP6K2 using insP6 as substrate preincubated for 15 mins followed by substrate and measured after 30 mins by TR-FRET assay). Settings: not given.
T3 sequence (Q9UHH9 whole entry): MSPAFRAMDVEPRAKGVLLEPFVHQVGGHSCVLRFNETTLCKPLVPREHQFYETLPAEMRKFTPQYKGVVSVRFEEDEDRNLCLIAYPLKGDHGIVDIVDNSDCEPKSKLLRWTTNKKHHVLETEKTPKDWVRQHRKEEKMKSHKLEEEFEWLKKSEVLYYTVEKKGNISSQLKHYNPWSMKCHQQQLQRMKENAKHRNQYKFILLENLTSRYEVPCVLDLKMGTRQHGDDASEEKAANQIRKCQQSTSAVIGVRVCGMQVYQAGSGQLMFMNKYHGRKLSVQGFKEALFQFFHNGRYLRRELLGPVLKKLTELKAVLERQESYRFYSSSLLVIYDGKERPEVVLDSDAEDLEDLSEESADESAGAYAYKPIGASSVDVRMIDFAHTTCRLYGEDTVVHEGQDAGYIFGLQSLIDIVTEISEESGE
`O=c1c(O)c(-c2cc(O)c(O)c(O)c2)oc2cc(O)cc(O)c12` [MYRICETIN] was tested, and the IC50 was 0.7 µM.
`O=c1cc(-c2ccc(O)c(O)c2)oc2cccc(O)c12` showed an IC50 of 8 µM.
In the case of `O=C1C[C@@H](c2ccc(O)cc2)Oc2cc(O)cc(O)c21` [NARINGENIN], the IC50 is reported as over 30 µM.
`O=C1C[C@@H](c2ccc(O)c(O)c2)Oc2cc(O)cc(O)c21` [ERIODICTYOL] gave an IC50 of 25.3 µM.
For `O=c1c(O)c(-c2ccc(O)cc2)oc2cc(O)cc(O)c12` [KAEMPFEROL], the IC50 was 2.5 µM.
`O=c1cc(-c2ccc(O)c(O)c2)oc2ccccc12` was tested, and the IC50 was 11.4 µM.

These compounds were tested against T1, Inositol polyphosphate multikinase (assay: Inhibition of IPMK in human [3H]-inositol-labelled HCT116 cells assessed as reduction in insp5 levels at 2.5 uM up to 200 mins by HPLC analysis relative to control). Settings: not given.
Summary of the method: (§2)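 Time course: HCT116 cells prelabelled with [3H]inositol (20 μCi/ml) and treated with 2.5 μM flavonoid in DMSO (final 0.1%) for the indicated times. InsP5, InsP6 and InsP7 measured by CarboPac HPLC after PCA quench and extraction. Means ± SE, n=3–4.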
`COc1ccc(-c2cc(=O)c3c(O)cc(O)cc3o2)cc1O` was tested, and the inhibition was “inactive”.
`O=c1c(O)c(-c2ccc(O)c(O)c2)oc2cc(O)cc(O)c12` [QUERCETIN] was tested, and the inhibition was “inactive”.

The compounds below were run on HCT-116 (assay: Down regulation of insp5 levels in human [3H]-inositol-labelled HCT116 cells at 2.5 uM up to 200 mins by HPLC analysis). Settings: not given.
Type: functional, cell-based
Summary of the method: as §2
For `O=c1c(O)c(-c2ccc(O)c(O)c2)oc2cc(O)cc(O)c12` [QUERCETIN], the inhibition was “inactive”.

The compounds below were run against T1, Inositol polyphosphate multikinase (assay: Inhibition of IPMK in human [3H]-inositol-labelled HCT116 cells assessed as reduction in insp5 levels at 10 uM after 3.5 hrs by HPLC analysis relative to control). Settings: not given.
Summary of the method: (§3)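 HCT116 cells labelled with [3H]inositol at 20 μCi/ml, then treated 3.5 h with 10 μM flavonoid in DMSO (final 0.1%; vehicle controls). Quenched with PCA; extracted [3H]InsP5, InsP6 and InsP7 resolved by CarboPac HPLC and quantified as peak DPM relative to DMSO control.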
In the case of `COc1ccc(-c2cc(=O)c3c(O)cc(O)cc3o2)cc1O`, the inhibition is reported as “inactive”.
In the case of `O=c1c(O)c(-c2ccc(O)c(O)c2)oc2cc(O)cc(O)c12` [QUERCETIN], the inhibition is reported as 25%.

These compounds were tested on HEK293 (assay: Down regulation of insp5 levels in [3H]-inositol-labelled HEK293 cells at 2.5 uM after 3.5 hrs by HPLC analysis). Settings: Homo sapiens.
Type: functional, cell-based
Summary of the method: (§4)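 HEK293 cells labelled with [3H]inositol (20 μCi/ml), treated 3.5 h with 2.5 μM flavonoid in DMSO (final 0.1%; vehicle controls). PCA-quenched extracts analysed by CarboPac HPLC for InsP5, InsP6, InsP7 relative to DMSO control. Means ± SE, n=3; Dunnett's one-way ANOVA.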
With `COc1ccc(-c2cc(=O)c3c(O)cc(O)cc3o2)cc1O` the inhibition was “inactive”.
With `O=c1c(O)c(-c2ccc(O)c(O)c2)oc2cc(O)cc(O)c12` [QUERCETIN] the inhibition was “inactive”.

These compounds were tested on HCT-116 (assay: Down regulation of insp5 levels in human [3H]-inositol-labelled HCT116 cells at 10 uM after 3.5 hrs by HPLC analysis). Settings: not given.
Type: functional, cell-based
Summary of the method: as §3
In the case of `COc1ccc(-c2cc(=O)c3c(O)cc(O)cc3o2)cc1O`, the inhibition is reported as “inactive”.
In the case of `O=c1c(O)c(-c2ccc(O)c(O)c2)oc2cc(O)cc(O)c12` [QUERCETIN], the inhibition is reported as “inactive”.

The compounds below were run against T1, Inositol polyphosphate multikinase (assay: Inhibition of IPMK in [3H]-inositol-labelled HEK293 cells assessed as reduction in insp5 levels at 2.5 uM after 3.5 hrs by HPLC analysis relative to control). Settings: not given.
Type: cell-based
Summary of the method: as §4
For `COc1ccc(-c2cc(=O)c3c(O)cc(O)cc3o2)cc1O`, the inhibition was “inactive”.
In the case of `O=c1c(O)c(-c2ccc(O)c(O)c2)oc2cc(O)cc(O)c12` [QUERCETIN], the inhibition is reported as “inactive”.
